Assay type in all cases: functional
The test system of test [1] is Nakaseomyces glabratus. The test is described as follows: Antifungal activity against Candida glabrata ATCC 48435 assessed as reduction in growth after 48 hrs by broth microdilution method relative to control. The method, boiled down:
(§1)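 Growth was read as absorbance at 530 nm after incubation at 35 °C for 48 h. Percent reduction was calculated relative to control wells containing no antifungal, alongside a visual comparison of turbidity with those wells.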
On the technique in general: In broth dilution the organism is exposed to a series of concentrations in liquid medium.

Test [2] has as its system Candida albicans. The test is described as follows: Antifungal activity against Candida albicans ATCC 10231 assessed as reduction in growth after 48 hrs by broth microdilution method relative to control. The method, boiled down:
as §1

The test system of test [3] is Aspergillus fumigatus. As to the kind of experiment: Antifungal activity against Aspergillus fumigatus ATCC 16424 reduction in growth after 48 hrs by broth microdilution method relative to control. The method, boiled down:
as §1

The test system of test [4] is Cryptococcus neoformans. As to the kind of experiment: Antifungal activity against Cryptococcus neoformans ATCC 36556 assessed as reduction in growth after 48 hrs by broth microdilution method relative to control. The method, boiled down: as §1
The subject of test [5] is Aspergillus fumigatus. As to the kind of experiment: Antifungal activity against Aspergillus fumigatus ATCC 16424 after 48 hrs by broth microdilution method. To be noted: ATCC 16424, 48 h. The method, boiled down:
(§2)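 Plates were incubated at 35 °C for 48 h. MIC was reported only where both criteria held: turbidity clearly lower than in control wells without antifungal on visual comparison, and growth reduced by more than 50% relative to those controls, measured as absorbance at 530 nm.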

Test [6] relates to Candida albicans. The test is described as follows: Antifungal activity against Candida albicans ATCC 10231 after 48 hrs by broth microdilution method. Particulars: ATCC 10231, 48 h. The method, boiled down:
as §2

For test [7], the system named is Cryptococcus neoformans. The test is described as follows: Antifungal activity against Cryptococcus neoformans ATCC 36556 after 48 hrs by broth microdilution method. To be noted: ATCC 36556, 48 h. The method, boiled down: as §2
Test [8] has as its system Nakaseomyces glabratus. As to the kind of experiment: Antifungal activity against Candida glabrata ATCC 48435 after 48 hrs by broth microdilution method. Particulars: ATCC 48435, 48 h. The method, boiled down:
as §2

In brackets after ≈: the same amount, converted by molar mass. A value given as a limit tells only on which side of the number the result lay.

As to `C[C@@H]1CC[C@@]2(OC1)O[C@H]1C[C@H]3[C@@H]4CC[C@H]5CC(=O)CC[C@]5(C)[C@H]4CC[C@]3(C)[C@H]1[C@@H]2C`, the “inhibition (INH)” value with Nakaseomyces glabratus [1], in the test on Candida albicans [2], with Aspergillus fumigatus [3] and in the test with Cryptococcus neoformans [4] was <25% in each case.
Take `CC(=O)O[C@@H]1C[C@@]2(C)[C@@H](CC[C@@H]3[C@@H]2CC[C@]2(C)[C@@H]4[C@H](C[C@@H]32)O[C@]2(CC[C@@H](C)CO2)[C@H]4C)CC1=O`: the “inhibition (INH)” value in the test with Nakaseomyces glabratus [1] and in the test on Cryptococcus neoformans [4] was <25% each time. For the same compound, the MIC50 against Aspergillus fumigatus [5] is > 128 µg/mL; against Candida albicans [6], 32 µg/mL (≈ 67.7 µM).
As for `CC(=O)O[C@@H]1C[C@@]2(C)[C@@H](CC[C@@H]3[C@@H]2CC[C@]2(C)[C@@H]4[C@H](C[C@@H]32)O[C@]2(CC[C@@H](C)CO2)[C@H]4C)C[C@H]1O`, the MIC50 against Aspergillus fumigatus [5] is > 128 µg/mL; against Cryptococcus neoformans [7], 62.5 µg/mL (≈ 132 µM); against Nakaseomyces glabratus [8], 6.25 µg/mL (≈ 13.2 µM); in the test on Candida albicans [6] it was 16 µg/mL (≈ 33.7 µM).
For the compound `C[C@@H]1CC[C@@]2(OC1)O[C@H]1C[C@H]3[C@@H]4CC[C@H]5C[C@@H](O)[C@H](O)C[C@]5(C)[C@H]4CC[C@]3(C)[C@H]1[C@@H]2C`, the “inhibition (INH)” value with Nakaseomyces glabratus [1], with Candida albicans [2], in the test with Aspergillus fumigatus [3] and with Cryptococcus neoformans [4] was <25% throughout.
For `CC(=O)O[C@H]1C[C@@]2(C)[C@@H](CC[C@@H]3[C@@H]2CC[C@]2(C)[C@@H]4[C@H](C[C@@H]32)O[C@]2(CC[C@@H](C)CO2)[C@H]4C)C[C@@H]1O`, the “inhibition (INH)” value in the test on Nakaseomyces glabratus [1], in the test with Candida albicans [2], with Aspergillus fumigatus [3] and in the test on Cryptococcus neoformans [4] was <25% each time.
Consider `CC(=O)O[C@H]1C[C@@H]2CC[C@@H]3[C@H](CC[C@]4(C)[C@@H]5[C@H](C[C@@H]34)O[C@]3(CC[C@@H](C)CO3)[C@H]5C)[C@@]2(C)C[C@@H]1O`, for which the “inhibition (INH)” value in the test with Nakaseomyces glabratus [1], in the test on Candida albicans [2], in the test with Aspergillus fumigatus [3] and with Cryptococcus neoformans [4] was <25% each time.
As to `CC(=O)O[C@H]1C[C@@]2(C)[C@@H](CC[C@@H]3[C@@H]2CC[C@]2(C)[C@@H]4[C@H](C[C@@H]32)O[C@]2(CC[C@@H](C)CO2)[C@H]4C)C[C@H]1O`, the “inhibition (INH)” value in the test on Nakaseomyces glabratus [1], in the test on Candida albicans [2], with Aspergillus fumigatus [3] and with Cryptococcus neoformans [4] was <25% in each case.
Take `CC(=O)O[C@@H]1C[C@@H]2CC[C@@H]3[C@H](CC[C@]4(C)[C@@H]5[C@H](C[C@@H]34)O[C@]3(CC[C@@H](C)CO3)[C@H]5C)[C@@]2(C)C[C@@H]1O`: the “inhibition (INH)” value with Nakaseomyces glabratus [1], in the test with Candida albicans [2], in the test with Aspergillus fumigatus [3] and in the test with Cryptococcus neoformans [4] was <25% in each case.
For the compound `C[C@@H]1CC[C@@]2(OC1)O[C@H]1C[C@H]3[C@@H]4CC[C@H]5C[C@@H](O)CC[C@]5(C)[C@H]4CC[C@]3(C)[C@H]1[C@@H]2C` [TIGOGENIN], the “inhibition (INH)” value in the test on Candida albicans [2] and in the test with Cryptococcus neoformans [4] was <25% throughout. Further, the MIC50 is 16 µg/mL (≈ 38.4 µM) in the test on Aspergillus fumigatus [5] and > 62.5 µg/mL against Nakaseomyces glabratus [8].

Usually MIC50 stands for an inhibitory concentration at the 50% level, which refers to growth in some studies and to a panel of isolates in others. Read a high MIC50 as weaker potency.

Source of the values: ChEMBL document CHEMBL1770147, “Synthesis and antifungal activity of functionalized 2,3-spirostane isomers” (2011).
